Assay results: ChEMBL document CHEMBL3867438, “Cytotoxic Tirucallane and Apotirucallane Triterpenoids from the Stems of Picrasma quassioides” (J Nat Prod, 2016)

Assays:
Assay type in all cases: functional, cell-based
[1] = Cytotoxicity against human MKN28 cells assessed as inhibition of cell proliferation after 48 hrs by MTT assay; details: MKN-28, 48 h
How it was run: (§1)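 Cells grown in DMEM with 10% FBS, 100 U/mL penicillin, 100 μg/mL streptomycin, 37 °C, 5% CO2. Seeded 5 × 10^3 cells/well, 12 h, then exposed to compounds for 48 h. MTT (5 mg/mL stock) added for 4 h at 37 °C, formazan dissolved in DMSO, absorbance read at 570 nm. IC50 relative to untreated control. Triplicate, repeated twice; cis-platinum as positive control.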

[2] = Cytotoxicity against human MCF7 cells assessed as inhibition of cell proliferation after 48 hrs by MTT assay; details: MCF7, 48 h; how it was run: as §1
[3] = Cytotoxicity against human A549 cells assessed as inhibition of cell proliferation after 48 hrs by MTT assay; details: A549, 48 h; how it was run: as §1

Structure (SMILES) | IC50 [1] [µM] | IC50 [2] [µM] | IC50 [3] [µM]
CC(C)=CCC[C@H](C(=O)O)[C@@H]1CC[C@]2(C)C3=CC[C@@H]4[C@](C)(CC[C@H](O)[C@]4(C)CO)[C@H]3CC[C@@]12C | 9.1 | > 10 | > 10
CCO[C@@H]1O[C@@H](C=C(C)C)C[C@H]1[C@@H]1CC[C@]2(C)C3=CC[C@H]4C(C)(C)[C@@H](O)CC[C@]4(C)[C@H]3CC[C@@]12C | 7.9 | > 10 | 8.3
CCO[C@H]1O[C@H](C(C)(C)O)[C@@H](O)C[C@H]1[C@@H]1CC[C@]2(C)C3=CC[C@H]4C(C)(C)C(=O)CC[C@]4(C)[C@H]3CC[C@@]12C | > 10 | > 10 | > 10
CCO[C@H]1O[C@H](C=C(C)C)C[C@H]1[C@@H]1CC[C@]2(C)C3=CC[C@H]4C(C)(C)[C@@H](O)CC[C@]4(C)[C@H]3CC[C@@]12C | > 10 | > 10 | > 10
CO[C@@H]1O[C@H](C=C(C)C)C[C@H]1[C@@H]1CC[C@]2(C)C3=CC[C@H]4C(C)(C)[C@@H](O)CC[C@]4(C)[C@H]3CC[C@@]12C | 9.8 | > 10 | > 10
C[C@@H](C[C@@H](O)[C@H](O)C(C)(C)O)[C@@H]1CC[C@]2(C)C3=C(C(=O)C[C@@]12C)[C@@]1(C)CCC(=O)C(C)(C)[C@@H]1CC3=O | > 10 | > 10 | > 10
C[C@@H](C[C@@H](O)[C@@H](O)C(C)(C)O)[C@@H]1CC[C@]2(C)C3=CC[C@H]4C(C)(C)C(=O)CC[C@]4(C)[C@H]3CC[C@@]12C | 6.9 | 8.5 | 8
CCO[C@H]1O[C@H](C(C)(C)O)[C@@H](O)C[C@H]1[C@@H]1CC[C@]2(C)C3=CC(=O)[C@H]4C(C)(C)C(=O)CC[C@]4(C)[C@H]3CC[C@@]12C | 8.2 | > 10 | > 10
CC1(C)OC[C@H]([C@@H]2CC[C@]3(C)C4=CC[C@H]5C(C)(C)[C@H](O)CC[C@]5(C)[C@H]4CC[C@@]23C)C[C@@H](O)[C@@H]1O | > 10 | > 10 | > 10
CCO[C@H]1O[C@@H]([C@H](O)C(C)(C)O)C[C@H]1[C@@H]1CC[C@]2(C)C3=CC[C@H]4C(C)(C)C(=O)CC[C@]4(C)C3=CC[C@@]12C | 8.3 | > 10 | > 10
CCO[C@H]1O[C@@H]([C@H](O)C(C)(C)O)C[C@H]1[C@@H]1CC[C@]2(C)C3=CC=C4C(C)(C)C(=O)CC[C@]4(C)C3=CC[C@@]12C | > 10 | > 10 | > 10
CCO[C@H]1O[C@@H]([C@H](O)C(C)(C)O)C[C@H]1[C@@H]1CC[C@]2(C)C3=CC[C@H]4C(C)(C)C(=O)CC[C@]4(C)[C@H]3CC[C@@]12C | > 10 | > 10 | > 10
CC(C)(O)[C@H]1OC[C@H]([C@H]2CC[C@]3(C)C4=CC[C@H]5C(C)(C)C(=O)CC[C@]5(C)[C@H]4CC[C@@]23C)C[C@H]1O | 6.7 | 9.9 | 7
C[C@@H](C[C@@H](O)[C@H](O)C(C)(C)O)[C@@H]1CC=C2[C@]3(C)[C@H](O)C[C@H]4C(C)(C)C(=O)CC[C@]4(C)[C@H]3CC[C@]21C | > 10 | > 10 | > 10
CCO[C@@H]1O[C@H]([C@@H](O)C(C)(C)O)C[C@H]1[C@@H]1CC[C@]2(C)C3=CC[C@H]4C(C)(C)[C@@H](O)CC[C@]4(C)C3=CC[C@@]12C | 9.1 | > 10 | > 10
C[C@@H](C[C@@H](O)[C@H](O)C(C)(C)O)[C@@H]1CC[C@]2(C)C3=CC(=O)[C@H]4C(C)(C)[C@@H](O)CC[C@]4(C)[C@H]3CC[C@@]12C | > 10 | > 10 | > 10
CO[C@H]1O[C@H](C=C(C)C)C[C@H]1[C@@H]1CC[C@]2(C)C3=CC[C@H]4C(C)(C)[C@@H](O)CC[C@]4(C)[C@H]3CC[C@@]12C | 8.8 | > 10 | > 10
CC(C)(O)[C@H]1OC[C@H]([C@@H]2CC[C@]3(C)C4=CC[C@H]5C(C)(C)C(=O)CC[C@]5(C)[C@H]4CC[C@@]23C)C[C@H]1O | > 10 | > 10 | > 10
COC(=O)[C@@H](CCC=C(C)C)[C@@H]1CC[C@]2(C)C3=CC[C@@H]4[C@](C)(CCC(=O)[C@]4(C)CO)[C@H]3CC[C@@]12C | 8.3 | > 10 | > 10
COC1OC(C=C(C)C)C[C@H]1[C@@H]1CC[C@]2(C)C3=CC[C@H]4C(C)(C)[C@H](O)CC[C@]4(C)[C@H]3CC[C@@]12C (some centres undefined) | > 10 | > 10 | > 10
CC(C)(O)[C@@H]1[C@@H](O)[C@H]([C@@H]2CC=C3[C@]4(C)[C@H](O)C[C@H]5C(C)(C)[C@H](O)CC[C@]5(C)[C@H]4CC[C@]32C)C[C@H]1O | > 10 | > 10 | > 10
C[C@@H](C[C@@H](O)[C@H](O)C(C)(C)O)[C@@H]1CC=C2[C@]3(C)[C@H](O)[C@@H](O)[C@H]4C(C)(C)C(=O)CC[C@]4(C)[C@H]3CC[C@]21C | > 10 | > 10 | > 10
CCCCCC(=O)O[C@@H]1C[C@]2(C)C(=CC[C@H]2[C@]2(O)C[C@@H]([C@@H](O)C(C)(C)O)O[C@H]2OC)[C@]2(C)[C@H](O)C[C@H]3C(C)(C)C(=O)C=C[C@]3(C)[C@@H]12 | > 10 | > 10 | > 10
CCOC(=O)CC[C@]1(C)[C@H]2CC[C@@]3(C)[C@H]([C@@H](C)CC/C=C(\C)CO)CC[C@]3(C)C2=CC[C@H]1C(C)(C)O | > 10 | > 10 | > 10
CO[C@H]1O[C@@H](C=C(C)C)C[C@H]1[C@@H]1CC[C@]2(C)C3=CC[C@H]4C(C)(C)[C@@H](O)CC[C@]4(C)[C@H]3CC[C@@]12C | > 10 | > 10 | > 10
CO[C@@H]1O[C@H](C=C(C)C)C[C@H]1[C@@H]1CC[C@]2(C)C3=CC[C@H]4C(C)(C)[C@H](O)CC[C@]4(C)[C@H]3CC[C@@]12C | > 10 | > 10 | > 10
CCO[C@@H]1O[C@@H]([C@H](O)C(C)(C)O)C[C@H]1[C@@H]1CC[C@]2(C)C3=CC[C@H]4C(C)(C)C(=O)CC[C@]4(C)[C@H]3CC[C@@]12C | > 10 | > 10 | > 10
C[C@@H](CC[C@H](O)C(C)(C)O)[C@@H]1CC[C@]2(C)C3=CC[C@H]4C(C)(C)C(=O)CC[C@]4(C)[C@H]3CC[C@@]12C | 9.1 | > 10 | > 10
